Experimental data: ChEMBL document CHEMBL5329171, “First-in-class small molecule inhibitors of ICOS/ICOSL interaction as a novel class of immunomodulators” (RSC Med Chem, 2023)

Assays:
[1] = target: T1, ICOS-ICOSL (Homo sapiens) (UniProt O75144+Q9Y6W8); test: Inhibition of human ICOS expressed in Jurkat T cells coexpressing TCR/CD3 and NanoLuc luciferase reporter/ICOSL (unknown origin) expressed in CHO-K1 cells interaction assessed as reduction in luminescence; type: cell-based; conditions: dose 5-20 µM
In short: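 Commercial blockade kit, run per manufacturer's protocol. ICOS effector Jurkat cells (NanoLuc reporter) co-cultured with ICOSL/CHO-K1 cells carrying a TCR/CD3 activator. Compound tested at 5, 10 and 20 μM; anti-ICOS mAb (100 nM) as positive control. Luminescence compared with untreated control. Triplicate, single run.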

[2] = Metabolic stability in human plasma measured at 120 mins; type: ADME, cell-free; conditions: 2 h
[3] = Stability in simulated intestinal fluid at pH 6.5; type: ADME; conditions: simulated gi fluid
HEL 299 = test: Cytotoxicity against human HEL 299 cells; type: toxicity, cell-based
[4] = Metabolic stability in rat liver microsomes; type: ADME, Microsome
[5] = Stability in simulated gastric fluid at pH 1.6; type: ADME; conditions: simulated gi fluid
ICOS-ICOSL [6] = target: T2, ICOS-ICOSL (Homo sapiens, UniProt O75144+Q9Y6W8); test: Inhibition of C-terminal IgG1 Fc region fused human ICOS extracellular domain (1 to 141 residues)/C-terminal polyhistidine tagged human ICOSL extracellular domain (1 to 258 residues) interaction incubated for 1 hr by TR-FRET assay; type: protein assay
T2 sequence (O75144 whole entry): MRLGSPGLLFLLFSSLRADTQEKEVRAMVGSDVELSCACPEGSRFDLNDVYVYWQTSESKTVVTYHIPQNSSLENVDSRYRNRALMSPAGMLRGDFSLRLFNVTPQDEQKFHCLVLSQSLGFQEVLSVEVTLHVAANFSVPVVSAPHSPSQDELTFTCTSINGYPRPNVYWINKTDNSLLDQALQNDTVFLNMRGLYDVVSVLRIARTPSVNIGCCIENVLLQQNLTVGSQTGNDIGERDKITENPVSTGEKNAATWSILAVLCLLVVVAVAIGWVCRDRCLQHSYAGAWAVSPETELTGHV
T2 sequence (Q9Y6W8 whole entry): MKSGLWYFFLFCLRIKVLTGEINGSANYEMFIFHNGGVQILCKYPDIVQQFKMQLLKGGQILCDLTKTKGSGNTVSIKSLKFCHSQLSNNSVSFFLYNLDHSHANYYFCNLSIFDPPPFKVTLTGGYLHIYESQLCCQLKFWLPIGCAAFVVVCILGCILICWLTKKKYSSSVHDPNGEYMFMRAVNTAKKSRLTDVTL
In short: (§1)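 Fc-tagged human ICOS and His-tagged ICOSL, 10 nM each final, with Tb cryptate anti-His mAb (1 nM) donor and XL665 anti-human Ab (10 nM) acceptor. Compounds in DMSO (0.1%)/PBS pH 7.4, 1 h at room temperature. Read 665/620 nm ratio ×100 with 340 nm excitation. Percent inhibition scaled 0% (DMSO) to 100% (1 μM anti-ICOS mAb). Triplicate, single run. Single-dose screen at 50 μM final; IC50 from dose–response.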

[7] = target: T1, ICOS-ICOSL (Homo sapiens); test: Inhibition of C-terminal IgG1 Fc region fused human ICOS extracellular domain (1 to 141 residues)/C-terminal polyhistidine tagged human ICOSL extracellular domain (1 to 258 residues) interaction assessed as reduction in FRET signal at 50 uM incubated for 1 hr by TR-FRET assay relative to control; type: protein assay; in short: as §1
ICOS-ICOSL [8] = target: T2, ICOS-ICOSL; test: Inhibition of ICOS (unknown origin)/C-terminal IgG1 FC region fused human ICOSL interaction by ELISA; type: protein assay
In short: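 Commercial ICOS/ICOSL ELISA kit, run per manufacturer's protocol. Anti-ICOS antagonist mAb as positive control. Triplicate, single run.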

Structure (SMILES): O=C(Nc1cc(Cl)cc2c1[nH]c1cnc(NCc3ccccc3)cc12)c1cccnc1
- inhibition [1]: Dose-Dependent Effect
- Stability [2]: Stable
- Stability [3]: Stable
- Activity (HEL 299): Non-Toxic
- Stability [4]: Stable
- Stability [5]: Stable
- IC50 (ICOS-ICOSL [6]): 4.68 µM

Structure (SMILES): O=C(Nc1ccc(Cl)cc1)c1c(O)ccc2c1[nH]c1ccccc12
- IC50 (ICOS-ICOSL [6]): > 50 µM

Structure (SMILES): O=C(Nc1cc(Cl)cc2c1[nH]c1cnccc12)c1ccncc1
- IC50 (ICOS-ICOSL [6]): 31 µM

Structure (SMILES): CC1(C)CN[C@@H](C(=O)Nc2cc(Cl)cc3c2[nH]c2cnccc23)CO1
- IC50 (ICOS-ICOSL [6]): 11.1 µM

Structure (SMILES): O=C(Nc1cc(Cl)cc2c1[nH]c1cnccc12)c1ccccc1
- IC50 (ICOS-ICOSL [6]): > 50 µM

Structure (SMILES): O=C(Nc1cc(Cl)cc2c1[nH]c1cnc(NCc3ccccc3)cc12)c1ccccn1
- IC50 (ICOS-ICOSL [6]): 15.5 µM

Structure (SMILES): COc1c(Cl)cc2c([nH]c3cnccc32)c1NC(=O)c1cncnc1C
- IC50 (ICOS-ICOSL [6]): 5.65 µM

Structure (SMILES): COc1ccc(C(=O)Nc2cc(Cl)cc3c2[nH]c2cnccc23)cc1
- IC50 (ICOS-ICOSL [6]): 49.3 µM

Structure (SMILES): COc1ccccc1C(=O)Nc1cc(Cl)cc2c1[nH]c1cnccc12
- IC50 (ICOS-ICOSL [6]): 43.7 µM

Structure (SMILES): O=C(Nc1ccc(Cl)cc1)c1cc2c(cc1O)[nH]c1ccccc12
- IC50 (ICOS-ICOSL [6]): > 50 µM

Structure (SMILES): O=C(Nc1cc(Cl)cc2c1[nH]c1cnccc12)c1cccnc1
- IC50 (ICOS-ICOSL [6]): 13.9 µM

Structure (SMILES): O=C(Nc1cc(Cl)cc2c1[nH]c1cnc(NCc3ccccc3)cc12)c1ccncc1
- IC50 (ICOS-ICOSL [6]): 18.4 µM

Structure (SMILES): COc1cccc(C(=O)Nc2cc(Cl)cc3c2[nH]c2cnccc23)c1
- IC50 (ICOS-ICOSL [6]): 36.7 µM

Structure (SMILES): O=C(Nc1cc(Cl)cc2c1[nH]c1cnccc12)c1ccccn1
- IC50 (ICOS-ICOSL [6]): 28.6 µM

Structure (SMILES): COc1c(Cl)cc2c([nH]c3cnccc32)c1NC(=O)c1cccnc1C
- inhibition [7]: > 90%
- IC50 (ICOS-ICOSL [8]): 10.3 µM
- IC50 (ICOS-ICOSL [6]): 12.2 µM

Structure (SMILES): O=C(Cc1ccccn1)Nc1cc(Cl)cc2c1[nH]c1cnccc12
- IC50 (ICOS-ICOSL [6]): 37.1 µM

Structure (SMILES): CCOc1ccc(-c2nc(C(=O)Nc3ccccc3Cl)cc3c2[nH]c2ccccc23)cc1OC
- IC50 (ICOS-ICOSL [6]): > 50 µM
